This is a sample that favours compounds with a hit; in the whole collection about 3.1% have one here.
HIV Env fusion – blocks HIV Env-driven cell-cell fusion; AID 651610; inhibition, % at 12.3 µM; actives 1.1% (n = 360,000); HeLa-JRFL Env/CEM21 cell fusion, luciferase;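 active means mean replicate inhibition score of at least 50 and every replicate individually at or above 50; inconclusive means only one of the two criteria met; inactive means mean below 50 and not all replicates reaching 50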;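 further: 0% = plate neutral controls and 100% = maraviroc near 300 nM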
Cneo AK release – Cryptococcus neoformans lysis via adenylate kinase release; C. neoformans lysis, adenylate kinase release luminescence, 4 h; normalised: neutral wells 0, clomiphene wells 100; lysis activity, % at 15 µM; actives 0.2% (n = 360,000); AID 651654;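 active means mean lysis activity across replicates of at least 80%, whatever share of replicates individually reach that level; inactive means mean lysis activity below 80%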
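Material: C. neoformans cells | Amount: Yeast cell density of 5 × 10^6 cells/mL | Medium: Fresh YPD growth medium | Dosing: Single dose | Times: Static 4 h at 37 °C with compound, 1 h detection | Detection: AK luminescence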
miR-122 sensor – blocks miR-122 activity in Huh7 sensor cells; Huh7 miR-122 Renilla luciferase sensor, 48 h; neutral wells = 0, positive control = 100; activation (reporter increase), % at 12.5 µM; actives 0.3% (n = 340,000);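 active means mean replicate activation score at least 90 and every replicate individually at or above 90; inconclusive means only one of the two criteria met; inactive means neither criterion met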;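 further: higher luciferase means less miR-122 activity so hits act as miR-122 inhibitors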
CFTR F508del cor – correctors of CFTR F508del function in bronchial epithelial cells; CFBE cells, YFP halide quenching; stimulated with forskolin plus potentiator P3; % fluorescence drop versus neutral controls; activity (quench increase), % at 7.58 µM; actives 0.36% (n = 350,000); AID 720511;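 active means mean added fluorescence quench of at least 8% versus neutral control, with both replicates also reaching 8%; inconclusive means only one of the mean or replicate conditions met; inactive means mean below 8% and not both replicates reaching 8%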;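 further: cells transiently co-express mutant CFTR-F508del with the halide-sensitive YFP; corrector assay measuring rescue of mutant channel to the surface after 24 h compound exposure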
INS-1E GSIS act – GLuc luminescence reporter in INS-1E cells, primary screen for activators of glucose-dependent secretion of insulin; INS-1E GLuc reporter insulin secretion, 2-3 h; AID 743287; activation, % at 16.6 µM; actives 0.61% (n = 370,000);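 active means lowest replicate activation of at least 40%, so every replicate reaches that level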;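 further: 0% = median of neutral control wells and 100% = median of IBMX positive control wells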
Ecoli rRNA inh – selective bacterial rRNA inhibition in E. coli; E. coli WT GFP vs humanized-ribosome RFP mutants, fluorescence, 24 h; hits give low values; DMSO median 0, no signal -100; GFP signal change (wild-type ribosome), % (test concentration not listed); actives 1.6% (n = 350,000); AID 720706;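 active means significant combined selectivity score with lowered wild-type GFP, culture density cut under 30%, mutant RFP and density less affected; inactive means any of these conditions unmet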
HepG2 tox – cytotoxic compounds in HepG2 cells | shares compounds with Ecoli rRNA inh | HepG2 viability, ATP luminescence, 72 h | activity change, negative = cytotoxicity, unspecified at 26 µM | 30 tested, under 10 active | AID 743480;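 active means compounds whose fitted half-maximal signal-loss concentration is at most twice their highest valid dose; inconclusive means flat curve with 30 to 70% signal loss, or poor fit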
AID977621 – growth inhibition of wild-type GFP E. coli, dose response, H69 mutant RFP, cherry-pick; activity change, negative = inhibition at 50 µM; 1,900 tested, under 10 active; shares compounds with Ecoli rRNA inh; E. coli wild-type GFP strain growth, fluorescence, 24 h;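 active means Wild-type ribosome reporter drop at least double the humanized mutant ribosome reporter drop, growth loss under a set limit; inconclusive means no clear call, values can overlap the other calls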;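 further: wild-type GFP and H69 mutant RFP strains grown together 50/50 in each well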
AID977628 – E. coli growth inhibition, wild-type GFP versus h24 humanized RFP strain, dose response, h24 mutant RFP vs wild-type GFP, cherry-pick. shares compounds with Ecoli rRNA inh. E. coli WT GFP strain growth, fluorescence, 24 h. activity change, negative = inhibition at 50 µM. 1,900 tested, under 10 active;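 active means compound lowering the normal-ribosome reporter at least twice as much as the humanized-ribosome reporter, growth loss under a set limit; inconclusive means no clear call, values can overlap the other calls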;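 further: wild-type GFP and h24 humanized RFP strains co-cultured 1 to 1 per well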
* = called active by the depositor; ? = inconclusive; . = not tested or not shown; [ ] = remark or other dose.

SMILES	HIV Env fusion	Cneo AK release	miR-122 sensor	CFTR F508del cor	INS-1E GSIS act	Ecoli rRNA inh	AID977621	AID977628	others
C#CC(C)(C)NC(=O)c1ccc(-c2ccccc2F)cc1	-17.8	.	.	-2.0	0.1	-23.1*	0.68	-4.7
Cc1ccc(-n2nnnc2SCC(=O)NC2CCCc3ccccc32)cc1 (centres undefined)	26.8	8.3	4.1	-2.3	-16.9	-30.0*	2.92	.
CC(=O)c1ccccc1OCCOCCOCCOc1ccccc1C(C)=O	15.1	1.1	-2.6	1.1	22.0	-22.2*	-5.61	?
COc1ccc(NC(=O)Nc2ccc3c(c2)C(=O)N([C@H](C)CO)C[C@@H](C)[C@H](CN(C)S(=O)(=O)c2cn(C)cn2)O3)cc1	13.3[16.7 µM]	-2.7	-1.8[16.7 µM]	2.0	-2.0	1.0	.	.
CCN(CC)C(=O)c1ncn2c1C(=O)N[C@@H](C)C2	45.2	.	.	-2.2	-17.5	15.0	.	.
COC(=O)/C(=C\Nc1ccc(Oc2ccccc2OC(C)C)nc1)NC(=O)c1ccccc1	-1.9[16.7 µM]	0.4	.	1.7	.	.	.	.
COc1cc2c(cc1OC)CN(CC(=O)Nc1ccccc1SC)CC2	24.7	.	.	1.8	-5.7	-20.5*	0.484	-6.99
COc1ccccc1NC(=O)N[C@@H]1CC[C@@H](CC(=O)NCc2ccc(Cl)c(Cl)c2)O[C@@H]1CO	.	0.7	.	2.6	-10.6	-14.7	.	.
O=C(C[C@@H]1C[C@H]2c3cc(NC(=O)Nc4ccc(F)cc4)ccc3O[C@H]2[C@@H](CO)O1)NCC1CC1	.	-3.4	2.8[16.7 µM]	-1.3	-0.9	2.8	.	.
C[C@@H]1CN([C@@H](C)CO)C(=O)c2cc(C#Cc3cccnc3)cnc2O[C@@H]1CN(C)S(=O)(=O)c1ccccc1F	.	3.0	2.9[16.7 µM]	2.5	14.2	-2.2	.	.
CC(C)Nc1nnc(SCC(=O)Nc2sccc2C#N)s1	-6.7	-1.1	1.6	-2.7	-18.7	-25.4*	.	?
O=C(O)c1ccc(Oc2ccc(C(F)(F)F)cn2)cc1	-15.8	.	2.8	1.3	13.1	4.2	.	.
CC(C)CCn1c(N)c(S(=O)(=O)c2cccs2)c2nc3ccccc3nc21	.	5.3	69.3	0.1	-26.0	-1.1	.	.
O=C(Nc1cccnc1)c1ccc([N+](=O)[O-])o1	1.7	-5.5	-3.5	-1.0	-11.8	-19.1*	.	?
Cc1noc(C)c1S(=O)(=O)Nc1ccc2c(c1)C(=O)N([C@H](C)CO)C[C@@H](C)[C@H](CN(C)S(=O)(=O)c1ccc(F)cc1)OCCCC[C@@H](C)O2	-27.8[16.7 µM]	5.1	-2.7[16.7 µM]	-1.6	-13.3	-1.3	.	.
Cc1ccccc1SCC(=O)OCC(=O)Nc1sccc1C(N)=O	13.2	.	.	.	-28.8	-29.4*	-8.31	-0.104
Nc1nc(NCCO)nc(NCc2ccccc2)c1[N+](=O)[O-]	.	-1.6	1.2	.	.	.	.	.
CCCNC(=O)[C@H]1[C@H](CO)[C@H]2Cn3c(ccc(-c4ccc(OC)cc4)c3=O)[C@@H]1N2CC	.	.	.	-2.0	5.3	-1.0	.	.
O=C(CCNc1cccc(Cl)c1)c1cccs1	.	.	-5.8	-3.9	-13.0	-20.5*	-11.9	-7.1
O=[N+]([O-])c1ccc(O)c(CSc2nnnn2-c2ccccc2)c1	-33.3	1.9	2.4	1.1	-36.6	-26.2*	-27.7	-12.6
CC(=O)c1cccc(NC(=O)C2CCCN(S(C)(=O)=O)C2)c1 (centres undefined)	.	6.9	-3.1	1.6	-1.5	-27.3*	2.1	1.1
CCOC(=O)N1CCC(NC(=O)c2cc3c(-c4cccc(OC)c4)nn(C)c3s2)CC1	.	-0.7	-0.8	.	-25.0	.	.	.
N#Cc1ccc(-c2ccc([C@@H]3[C@@H](CO)N4C(=O)CN(C(=O)C5CCCC5)C[C@@H]34)cc2)cc1	.	.	.	-0.9	-0.7	1.7	.	.
COc1ccc(OC)c(NC(=O)COC(=O)CCNc2ccccc2OC)c1	6.5	-1.0	-5.0	1.8	2.9	-20.5*	5.86	-1.82
COCC(=O)Nc1ccc2c(c1)C(=O)N(C)C[C@H](OC)[C@H](C)CN(CC1CCCCC1)[C@@H](C)CO2	.	4.8	1.1[16.7 µM]	0.6	-5.0	-2.2	.	.
SMILES	HIV Env fusion	Cneo AK release	miR-122 sensor	CFTR F508del cor	INS-1E GSIS act	Ecoli rRNA inh	AID977621	AID977628	others
Cc1ccc(C)c(NC(=O)CSc2nc3nc(-c4cccs4)cc(C(F)(F)F)c3c(=O)[nH]2)c1	14.2	-8.5	-4.8	-2.9	7.6	-19.9*	.	?	HepG2 tox=4.1
NC(=O)c1ccccc1OCCOc1ccc(Br)cc1	-32.9	-0.3	0.8	-0.7	0.6	-26.4*	7.58	-1.7
O=C(C1CC1)N1CC(=O)N2[C@H](CO)[C@H](c3ccc(Br)cc3)[C@H]2C1	.	.	.	0.9	10.8	0.8	.	.
O=C(c1ccccc1)N1CC(=O)N2[C@H](CO)[C@@H](c3ccc(C#CCC4CCCC4)cc3)[C@H]2C1	.	.	.	5.3	8.2	-19.9	.	.
CCCC(=O)N1CC2(CN(C)C2)c2c(n(C)c3cc(OC)ccc23)[C@H]1CO	.	.	.	0.7	9.0	5.9	.	.
CCc1nc2ccc(C)cc2c(C(=O)Oc2cccc3cccnc23)c1C	-27.8	-0.3	0.7	.	-0.1	0.9	.	.
O=C(Cc1ccncc1)NCC[C@H]1CC[C@H](NS(=O)(=O)c2ccccc2Cl)[C@H](CO)O1	5.4[16.7 µM]	-2.8	.	0.3	-3.3	-0.9	.	.
CC(C)[C@H](NC(=O)c1ccc([N+](=O)[O-])cc1Cl)C(=O)N1CCN(C/C=C/c2ccccc2)CC1	5.0	.	-2.3	3.4	-7.7	-20.6*	.	?
CCSc1nc(N)c(C#N)c(-c2ccco2)c1C#N	.	4.4	.	.	.	.	.	.
CC1(C(=O)NS(=O)(=O)c2ccc(C#N)cc2)CCN1C(=O)C1(c2ccc(Cl)cc2)CCC1 (centres undefined)	-10.7	1.5	-24.8	0.6	31.3	-8.8	.	.
CN(C)S(=O)(=O)c1ccc(Cl)c(C(=O)OCC(=O)NC(=O)c2cccn2C)c1	?	.	.	.	-11.8	-21.3*	-10.9	-14.4
CC(C)CNS(=O)(=O)c1ccc(OCC(=O)Nc2ccc3c(c2)OCCO3)cc1	-61.4	.	.	.	-7.5	.	.	.
COc1cccc(S(=O)(=O)N2C[C@@H](O)COC[C@@H]3O[C@@H](CC(=O)N4CCCCC4)CC[C@H]32)c1	.	38.0	2.3[16.7 µM]	-1.1	0.6	-3.9	.	.
